Screening data as filed in PubChem.
A selection: hits, their analogues and other compounds. The true share with any hit is near 4.9%.
HSF1 inhib: HSF1 inhibitors in luciferase reporter cells, primary screen, cell-based, NIH3T3, luminescence; activity change, negative = inhibition, % at 7.5 µM (by protocol); AID 2098, 2009; 300,000 compounds, 0.77% hits; NIH3T3-HGL HSE-luciferase, MG132-induced, luminescence 8 h; stronger effect = lower value;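 active = more than half of replicate wells show activity change below -50%, luminescence cut by over half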;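 note: luciferase reports HSF-1 transcriptional activity via heat shock element; 0% = median of DMSO wells and -100% = zero luminescence signal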
CHT block: inhibitors of human choline transporter CHT. B-score at 10 µM. 310,000 compounds, 0.86% hits. CHT-expressing cells, membrane potential dye, choline response; stronger effect = lower value. High affinity choline transporter 1 (Homo sapiens), Q9GZV3;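 active = B-score over 3 SD under the library average, and starting fluorescence ratio not unusually high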;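 note: choline stimulus applied at its EC90 after an EC20 pre-addition; B-score computed on integrated fluorescence ratio after choline addition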
Target sequence (Q9GZV3 whole entry, looked up): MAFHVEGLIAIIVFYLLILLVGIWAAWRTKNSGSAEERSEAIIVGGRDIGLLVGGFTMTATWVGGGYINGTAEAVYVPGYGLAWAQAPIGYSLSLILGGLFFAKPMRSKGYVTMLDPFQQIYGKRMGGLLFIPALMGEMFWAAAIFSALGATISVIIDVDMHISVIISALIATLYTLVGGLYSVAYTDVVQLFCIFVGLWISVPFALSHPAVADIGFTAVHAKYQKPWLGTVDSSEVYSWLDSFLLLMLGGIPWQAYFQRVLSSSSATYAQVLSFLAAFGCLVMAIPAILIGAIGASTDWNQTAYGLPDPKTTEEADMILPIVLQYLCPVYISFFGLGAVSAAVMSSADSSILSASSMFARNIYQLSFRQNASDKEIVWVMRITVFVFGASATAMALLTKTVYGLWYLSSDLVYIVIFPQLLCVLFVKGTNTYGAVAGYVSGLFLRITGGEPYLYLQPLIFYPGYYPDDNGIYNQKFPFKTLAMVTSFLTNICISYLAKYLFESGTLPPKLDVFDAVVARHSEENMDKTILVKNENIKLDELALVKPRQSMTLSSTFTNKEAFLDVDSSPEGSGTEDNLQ
HSF1 activator: HSF-1 activators, primary screen, NIH3T3-HGL cells, MG132 stress, luminescence, single point; AID 504408, 2011; NIH3T3-HGL HSF-1 luciferase reporter, 8 h; 100% = twice DMSO control signal; activation, % at 9 µM; 300,000 compounds, 1.7% hits;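 active = mean replicate activation of at least 50% with a set share of replicates each reaching 50%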;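 note: 0% = median of the neutral control wells and 100% = twice that signal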
PHOSPHO1 inh: PubChem AID 1565; Phosphoethanolamine/phosphocholine phosphatase (Homo sapiens), Q8TCT1; recombinant PHOSPHO1, absorbance phosphatase assay; inhibition, % at 13.3 µM; 290,000 compounds, 1.1% hits; in the data active = inhibition above about 60%
Hep lipid drop: inhibitors of hepatocyte lipid droplet formation, primary screen, imaging, high-throughput imaging, BODIPY stain. AML12 mouse hepatocytes, oleate lipid droplets. inhibition, % at 6.5 µM. 240,000 compounds, 0.4% hits;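 active = lipid droplet intensity inhibited by at least 50%, with more than 500 cells counted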
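Material – AML12 mouse liver cells · Also added – oleate loading, 100 µM · Compound dosing – 6.5 µM single-point dosing · Times – overnight treatment with compound plus oleate · Measured by – fluorescence imaging, 20x objective, two fields per well · Read-out – percent inhibition of filter-corrected integrated lipid droplet intensity per well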
CHT PAM: CHT positive allosteric modulators, primary screen, cell-based, membrane potential dye, choline EC20; High affinity choline transporter 1 (Homo sapiens), Q9GZV3; CHT-expressing cells; stronger effect = higher value; LV-AA mutant CHT in HEK293 cells; B-score at 10 µM; 310,000 compounds, 0.49% hits; AID 488977, 2010;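 active = initial fluorescence not abnormally high and integrated response B-score, plate-corrected, over 3 SD above library mean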
Starred values were filed as active, the others as inactive; i = inactive; . = no result shown.

SMILES | HSF1 inhib | CHT block | HSF1 activator | PHOSPHO1 inh | Hep lipid drop | CHT PAM
CC(OC(=O)C1CCN(c2ccc(C(F)(F)F)cn2)CC1)C(=O)c1ccccc1 (stereo not given) | 5 | i | 17 | . | . | i
Cc1c(C)c2ccc(OCC(=O)NCCc3c[nH]c4ccccc34)c(C)c2oc1=O | 5 | i | 23 | 23 | -3 | i
Cc1ccc(S(=O)(=O)CC(=O)Nc2ccc(S(=O)(=O)Nc3onc(C)c3C)cc2)cc1 | -84* | i | -88 | -6 | 13 | i
Cc1cc(C)c(S(=O)(=O)N2CCN=C2c2ccccc2)cc1C | -5 | i | -2 | 4 | -11 | i
CC(C)=C1C2CCC1C1C(=O)N(c3ccc(C)c(C)c3)C(=O)C21 (stereo not given) | -71* | i | -78 | 26 | 4 | i
COC(=O)Cc1ccc2sc(-c3ccccc3)nc2c1 | 30 | i | 61* | 22 | 6 | i
O=C(Nc1nccs1)c1cccc(N2C(=O)c3cccc4c([N+](=O)[O-])ccc(c34)C2=O)c1 | 148 | i | 170* | 78* | 9 | i
CCOC(=O)c1c(C)[nH]c(C(=O)N/N=C/c2cc([N+](=O)[O-])ccc2O)c1C | -59* | i | -64 | 36 | -20 | i
Cc1cc(C2=NNC(=NC3CC3)SC2)c(C)n1-c1ccccc1F | -68* | i | -68 | 15 | -56 | i
CC1=C(/C=C/C(=O)O)C(C)(C)CCC1 | 28 | i | 65* | -1 | 3 | i
O=C(CCCCCCN1C(=O)c2ccccc2C1=O)Nc1nccs1 | 7 | i | 9 | 9 | -25 | i
Cc1cc(CN(C)C(=O)c2ccc(OC3CCN(S(=O)(=O)N(C)C)CC3)cc2)n[nH]1 | -5 | i | -3 | 30 | -14 | i
CCN(CCn1cccn1)C(=O)c1cc(COc2cc(C)ccc2C)on1 | 20 | i | 59* | 32 | -9 | i
CCc1ccc(C(=O)NC2CCCCC2)s1 | 26 | i | 54* | 19 | . | i
O=C(NC1CCOC1)c1cc(COc2cccc(C(F)(F)F)c2)on1 (stereo not given) | 9 | i | 1 | 33 | -18 | i
N#CC1=C(N)Oc2cc(N)ccc2C1c1ccccc1Cl (stereo not given) | -61* | i | -71 | -1 | 1 | i
CCOc1ccc(CC(=O)N/N=C/c2sccc2C)cc1 | -2 | i | 8 | -8 | 9 | i
CC1(C)c2ccccc2-c2nc3ccccc3cc2C1O (stereo not given) | 16 | i | 6 | 2 | 5 | i
CCCN(CC(=O)Nc1ccccc1C)C(=O)c1ccc(S(=O)(=O)N2CCCCCC2)cc1 | -4 | i | -1 | 9 | 15 | i
CC(C)(C)c1ccc(C(=O)N2CCC(C(=O)NC3CCCCCC3)CC2)cc1 | 4 | -5.1* | -2 | 40 | -3 | i
COc1ccc(Cc2c(O)nc(SCC(=O)NC34CC5CC(CC(C5)C3)C4)[nH]c2=O)cc1 | 7 | i | 2 | -3 | -20 | i
CCn1cc(SCC(=O)Nc2cc(C)on2)c2ccccc21 | -59* | i | -65 | -17 | 2 | i
CCOc1ccc(C2/C(=C(\O)c3ccc4c(c3)OCCO4)C(=O)C(=O)N2CCN2CCOCC2)cc1OC (stereo not given) | . | i | . | 26 | 4 | i
Cc1ccc(OCc2nc(-c3ccccc3)no2)c(C)c1 | 56 | i | 109* | 7 | . | i
CCc1ccc(CNC(=O)Cc2ccc(NC(=O)C3=C(C)OCCS3)cc2)cc1 | -6 | i | -3 | 65* | -16 | i
SMILES | HSF1 inhib | CHT block | HSF1 activator | PHOSPHO1 inh | Hep lipid drop | CHT PAM
CCCCCCOC(=O)C[N+](C)(C)CCOC1CC2CCC1(C)C2(C)C (stereo not given) | -5 | i | 3 | -30 | -4 | 8.5*
O=C(NC(=S)Nc1cccc([N+](=O)[O-])c1)c1ccccc1 | -3 | i | 1 | 8 | -30 | i
CCn1c(-c2cc(-c3cc(OC)ccc3OC)nc3ccccc23)n[nH]c1=S | 5 | i | 21 | 90* | -18 | i
COc1cc(/C=N/NC(=O)c2ccncc2)c([N+](=O)[O-])cc1OC | -3 | i | -1 | 33 | 1 | i
CCN(CC)c1ccc(NC(=O)c2ccccc2)cc1S(=O)(=O)Nc1ccccc1OC | 2 | i | 15 | 95* | -70 | i
COc1ccc(C2(CNC(=O)Cc3ccccc3)CCCC2)cc1OC | 7 | i | 6 | 65* | . | i
CCC(=NCc1ccc(Cl)c(Cl)c1)c1nc(-c2ccco2)oc1O | 37 | i | 72* | 13 | . | i
CCCCNC(=O)c1ccc(Cn2c(=S)[nH]c3c([nH]c4ccc(OC)cc43)c2=O)cc1 | -71* | i | -71 | -8 | -46 | i
O=[N+]([O-])c1ccccc1OCCCOc1cccc2cccnc12 | 28 | i | 55* | 14 | 6 | i
COCCCNC(=O)C(=O)N/N=C/c1ccc(OCC(=O)Nc2cccc(Cl)c2C)c(OC)c1 | . | i | . | 12 | . | i
CSCCOC(=O)C1=C(C)NC(=O)NC1c1ccc2c(c1)OCO2 (stereo not given) | 23 | i | 56* | 24 | . | i
CC1CCN(S(=O)(=O)c2ccc3c(c2)C(=NO)c2cc(S(=O)(=O)N4CCC(C)CC4)ccc2-3)CC1 | . | i | . | 0 | . | i
COc1ccccc1N=Nc1nc(-c2ccccc2)c(-c2ccccc2)[nH]1 | -3 | i | -7 | -1 | -2 | i
CCOC(=O)c1sc(NC(=O)CSc2nnnn2-c2ccc(C)cc2)c(C(=O)OCC)c1C | 0 | i | 0 | -7 | -5 | i
COc1ccccc1C(=O)NNC(=O)c1ccccc1[N+](=O)[O-] | -3 | i | 8 | -27 | 34 | i
CC[C@@H](C)[C@H](NC(=O)Cc1c(C)c2cc3c(C)c(C)oc3c(C)c2oc1=O)C(=O)O | -70* | i | -76 | 16 | -2 | i
O=C(Nc1ccc2c(c1)OCO2)c1ccc(Cl)cc1Cl | 26 | i | 53* | 20 | -7 | i
CCOC(=O)CSC(=S)NC(=O)c1ccc(OC)cc1 | 5 | i | -4 | -15 | 8 | i
Nc1c(C(=O)N2CCOCC2)sc(=S)n1-c1ccccc1 | 2 | i | -7 | 97* | 8 | i
O=C(CSc1ncn(-c2ccccc2)n1)Nc1ccc2c(c1)OCO2 | 0 | i | 9 | 82* | . | i
CCCOC(=O)c1ccc(NC(=O)c2ccoc2C)cc1 | 33 | i | 56* | -12 | 28 | i
